Assay results as given in ChEMBL document CHEMBL1150167, “Sesquiterpenes from Ferula penninervis” (2002).

What was measured:
Assay type in all cases: functional
[1] = Inhibition of lipopolysaccharide IL2 production in human PMNC at 0.3 ug/mL by ELISA
Procedure, shortened: (§1)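 Cytokine (IL-1β, IL-2, IL-4, TNF) concentrations were measured directly by ELISA in the culture supernatants. The paper attributes the cytokines to macrophages in the culture.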

[2] = Inhibition of lipopolysaccharide TNFalpha production in human PMNC at 0.3 ug/mL by ELISA; procedure, shortened: as §1
[3] = Inhibition of lipopolysaccharide IL4 production in human PMNC at 0.3 ug/mL by ELISA; procedure, shortened: as §1
[4] = Inhibition of lipopolysaccharide IL1-beta production in human PMNC at 0.3 ug/mL by ELISA; procedure, shortened: as §1

`C[C@]12C=CC(=O)C=C1CC[C@@H]1[C@@H]2[C@@H](O)C[C@@]2(C)[C@H]1CC[C@]2(O)C(=O)CO` [PREDNISOLONE] showed an inhibition at 0.3 µg/mL [1] of 30.6%, an inhibition at 0.3 µg/mL [2] of 47.9% and an inhibition at 0.3 µg/mL [3] of 40.7%. It also gave an inhibition at 0.3 µg/mL [4] of 24.8%.
